Seven molecules from PubChem BioAssay can be followed below.

In general, inhibition refers to the drop in the measured response relative to a control, in per cent.

Structures are written as SMILES. Activity calls are given as the source filed them.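 Rule for the calls, unless noted: active = fluorescence slope after compound addition differing from the mean of all screened samples at 99.7% confidence, in either direction; inactive = the rest.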

Experiment [1] can be described thus: inhibitors of TNFa-induced NFkB p65 translocation, primary screen, imaging, HUVEC, MLSMR starter and 10KST1 sets (AID 438;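 active = inhibition above 20% together with a positive visual image hit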;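 note: compound added about 3h40 before a 20 min TNFalpha stimulation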;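 for inhibition: signal is the nuclear over cytoplasmic p65 intensity ratio per well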). The following applies: HUVEC TNFa-induced p65 nuclear translocation; cell count: measured here: nuclei count (cytotoxicity indicator), at 2.08 µM; inhibition: at 2 µM, stronger effect = higher value, 0% TNFa-plus-vehicle, 100% no-TNFa wells.
A short description of experiment [2]: inhibitors of E-selectin induction by TNFa, primary screen, imaging, HUVEC, immunofluorescence, MLSMR starter and 10KST1 sets (AID 487;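 active = visually confirmed hit in the image check and inhibition above 20%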;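 for inhibition: signal is fraction of cell area covered by stained E-selectin grains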;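 for nuclei count: 100% = median nuclei count of all wells on the same plate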). The following applies: HUVEC TNFalpha-induced E-selectin immunofluorescence imaging, at 2 µM; inhibition: stronger effect = higher value; nuclei count: measured here: cell number, toxicity.
A short description of experiment [3]: DUSP6 inhibitors restoring Erk phosphorylation by chemical complementation, primary imaging in DUSP6-transfected HeLa (AID 609;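 active = compounds giving at least 50% inhibition in the cell-based MKP-3 phosphatase rescue imaging test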;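 for inhibition: phospho-Erk level distribution per well compared with pooled transfected vehicle control wells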). The following applies: HeLa MKP-3 transfected, phospho-Erk imaging KS statistic, at 10 µM, cells stimulated with TPA for 15 min.
The target in experiment [4] is Dual specificity protein phosphatase 6 (Homo sapiens) (UniProt Q16828). The experiment is described as above. The following applies: HeLa MKP-3 transfected, phospho-Erk imaging KS statistic; at 10 µM; stronger effect = higher value; cells stimulated with TPA for 15 min.
Dual specificity protein phosphatase 6 (Homo sapiens), sequence (Q16828 whole entry, looked up): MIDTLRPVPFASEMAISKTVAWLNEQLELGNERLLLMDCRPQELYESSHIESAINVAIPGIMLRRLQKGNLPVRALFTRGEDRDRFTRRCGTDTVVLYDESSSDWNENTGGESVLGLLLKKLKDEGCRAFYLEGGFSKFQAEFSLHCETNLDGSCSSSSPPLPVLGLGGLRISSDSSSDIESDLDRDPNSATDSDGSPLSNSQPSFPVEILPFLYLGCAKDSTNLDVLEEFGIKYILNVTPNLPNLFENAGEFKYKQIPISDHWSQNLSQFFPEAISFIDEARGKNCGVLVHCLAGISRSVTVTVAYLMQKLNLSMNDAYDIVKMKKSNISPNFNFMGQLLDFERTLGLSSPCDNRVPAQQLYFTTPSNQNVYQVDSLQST
The target of experiment [5] is Voltage-gated potassium channel subunit beta-2 (Rattus norvegicus) (UniProt P62483). Put plainly: KvBeta enzyme negative modulators, primary screen, biochemical, NADPH fluorescence (AID 622;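 active = fluorescence slope higher than the sample average by over 3 SD, cut at about -0.22 in these data, passing the limit was not always enough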;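 note: slope of raw intensity against log time taken from 70 to 1610 s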). Conditions: recombinant KvBeta, 4-cyanobenzaldehyde reduction, at 10 µM, stronger effect = higher value.
Voltage-gated potassium channel subunit beta-2 (Rattus norvegicus), sequence (P62483 whole entry, looked up): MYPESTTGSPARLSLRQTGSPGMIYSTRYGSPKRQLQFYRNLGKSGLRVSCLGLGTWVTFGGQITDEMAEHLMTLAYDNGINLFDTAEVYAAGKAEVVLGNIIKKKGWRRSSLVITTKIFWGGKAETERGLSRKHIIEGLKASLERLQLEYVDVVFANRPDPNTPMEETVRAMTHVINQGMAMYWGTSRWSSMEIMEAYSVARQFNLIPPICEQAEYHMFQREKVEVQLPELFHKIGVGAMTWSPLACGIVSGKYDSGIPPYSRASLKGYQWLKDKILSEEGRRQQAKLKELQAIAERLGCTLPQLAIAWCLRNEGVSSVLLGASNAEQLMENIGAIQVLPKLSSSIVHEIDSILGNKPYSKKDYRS
For experiment [6] the target is unchanged. Put plainly: KvBeta positive modulators, primary screen, biochemical, NADPH fluorescence (AID 623;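 active = NADPH fluorescence slope more negative than the mean of all samples by about 3 SD, 99.7% confidence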;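 note: fluorescence intensity change per second fitted from 20 to 320 s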). The following applies: Recombinant KvBeta, NADPH fluorescence decrease slope, 10 min; at 10 µM; stronger effect = lower value.
Experiment [7] deals with Alpha-2C adrenergic receptor (Homo sapiens) (UniProt P18825). Nature of the experiment: modulators of alpha2C/GIRK thallium flux, primary screen, cell-based, HEK293 alpha2C/GIRK1/2 (AID 624).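 Note: slope of fluorescence ratio to pre-addition baseline per second over 15 to 24 s.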 Conditions: thallium flux BTC fluorescence, at 10 µM, actives lie on both sides.
Alpha-2C adrenergic receptor (Homo sapiens), sequence (P18825 whole entry, looked up): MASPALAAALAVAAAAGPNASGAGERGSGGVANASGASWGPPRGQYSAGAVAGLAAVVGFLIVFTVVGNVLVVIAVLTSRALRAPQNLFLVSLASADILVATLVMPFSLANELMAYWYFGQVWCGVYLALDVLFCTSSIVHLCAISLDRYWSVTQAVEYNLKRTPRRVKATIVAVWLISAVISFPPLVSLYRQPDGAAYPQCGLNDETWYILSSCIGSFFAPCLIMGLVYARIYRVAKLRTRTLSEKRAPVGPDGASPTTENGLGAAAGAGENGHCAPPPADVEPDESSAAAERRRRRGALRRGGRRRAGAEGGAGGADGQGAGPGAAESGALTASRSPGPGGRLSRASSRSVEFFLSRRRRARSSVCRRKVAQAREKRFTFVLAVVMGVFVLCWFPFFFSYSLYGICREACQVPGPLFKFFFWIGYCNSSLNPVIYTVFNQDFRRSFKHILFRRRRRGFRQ
Experiment [8] can be described thus: inhibitors of larval lipid processing in zebrafish, primary screen, whole organism, PED6 fluorescence, gall bladder and intestine (AID 686;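 active = a full or partial loss of lipid-probe fluorescence in the fish gall bladder, intestine or both, judged by eye; inactive = no fluorescence loss, or compound toxic to the fish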;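 note: larvae 5 to 7 days old with five fish per well; signal comes from phospholipase A2 cleavage of quenched PED6 carried via bile; overnight exposure to compound and PED6 before scoring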). Conditions: Zebrafish larvae PED6 lipid processing, fluorescence scoring; screened at 20 µM (by protocol). The method, boiled down:
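Also added: quenched phospholipase substrate PED6, 100 nM final, ingested by larvae; System: zebrafish larvae, 5-7 d; Quantity: 5 larvae per well; Compound: 20 µM single dose; Schedule: overnight compound and PED6 incubation; Read-out: visual per-well fluorescence inhibition score; Measured by: By-eye fluorescence microscopy; Medium: E3.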

The nature of experiment [9]: inhibitors of Chlamydomonas gravitaxis, primary screen, whole organism, Chlamydomonas reinhardtii, WT vs cilia-less mutant, absorbance, 96-well (AID 463189;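 active = inhibition at or above 50% relative to wild type and mutant plate controls; inactive = inhibition below 50%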;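 note: 0% = wild type cc124 cells in DMSO and 100% = ciliumless bld1 mutant cells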). The following applies: OD600 absorbance, 2 days, at 10 µM, stronger effect = higher value.
Setting [10] is: measured here: cell density z-score.
The mark [11] stands for this setting: measured here: nuclear c-Myc green intensity z-score.
[12] abbreviates: measured here: nuclear pErk red intensity z-score, stronger effect = higher value.

For the molecule `COc1cccc(C2/C(=C(/O)c3cnn(-c4ccccc4)c3C)C(=O)C(=O)N2CCN(C)C)c1` (stereo unspecified), the cell count in experiment [1] stood at 510. For the same molecule, the inhibition in [1] is -2.9% (inactive); in [2], -176% (inactive); in experiment [4], -8.76% (inactive); in experiment [9], 7.34% (inactive). Moreover, the nuclei count in [2] turned out to be 132%. For the same molecule, the z-score was 0.354 in [3] (setting [10]), -0.911 in experiment [3] (setting [11]) and 0.0449 in experiment [3] (setting [12]). The fluorescence slope in experiment [5] is -0.551 (inactive). Further, the NADPH fluorescence slope in experiment [6] is -7.2e-05 (inactive). Also, in experiment [7], the slope is 0.00551 (inactive). In [8], the molecule was classed as inactive.
`CC(C)Oc1ccc(C(=O)CCN2CCCCC2)cc1`: the cell count in experiment [1] worked out at 457. Further, the inhibition is 6.5% (inactive) in experiment [1], -349% (inactive) in [2], -10.6% (inactive) in experiment [4] and 139% (active) in experiment [9]. Besides, the nuclei count in [2] stood at 163%. The z-score in experiment [3] (setting [10]) was 0.309; in experiment [3] (setting [11]) it was -0.269; in experiment [3] (setting [12]) it was -0.0861. In experiment [5], the fluorescence slope is -0.258 (inactive). In addition, the NADPH fluorescence slope in experiment [6] is 2.6e-05 (inactive). The slope in experiment [7] is 0.00524 (inactive). In addition, in experiment [8], the molecule was called inactive.
With `CCOc1ccc(Cn2c(O)cc(=O)[nH]c2=O)cc1`, in experiment [1], the cell count was 530. For the same molecule, the inhibition was 1.9% (inactive) in [1], -97.4% (inactive) in experiment [2], 14% (inactive) in experiment [4] and -15% (inactive) in experiment [9]. Moreover, the nuclei count in experiment [2] was determined as 190%. The z-score in [3] (setting [10]) was 0.509; in [3] (setting [11]), 0.944; in experiment [3] (setting [12]), -0.603. The fluorescence slope in experiment [5] is -0.322 (inactive). Also, the NADPH fluorescence slope in [6] was 9.9e-06 (inactive). In addition, in experiment [7], the slope is 0.00555 (inactive). Moreover, in experiment [8], the result was inactive.
Regarding `CC1(C)CC(=O)C2=C(C1)N(Cc1ccco1)C(=O)C2(NC(=O)c1cccnc1)C(F)(F)F` (stereo unspecified), in experiment [1], the cell count is 499. Also, the inhibition in experiment [1] was -8.6% (inactive); in experiment [2], -131% (inactive); in [4], 3.5% (inactive); in experiment [9], 0.823% (inactive). Moreover, the nuclei count in [2] was 136%. Moreover, the z-score in [3] (setting [10]) was -1.48; in [3] (setting [11]), -1.13; in [3] (setting [12]), 0.615. Besides, the fluorescence slope in experiment [5] was -0.492 (inactive). In addition, the NADPH fluorescence slope in experiment [6] is -6.7e-05 (inactive). Moreover, the slope in experiment [7] was 0.00643 (inactive). For the same molecule, the molecule was classed as inactive in experiment [8].
As to `CCSc1nnc(N(CCC(=O)O)CCC(=O)O)s1`, the cell count in experiment [1] worked out at 371. Besides, the inhibition in experiment [1] is -10.5% (inactive); in experiment [2], -116% (inactive); in experiment [4] it was 7.48% (inactive); in [9] it was -5.02% (inactive). This molecule registered a nuclei count in experiment [2] of 155%. In addition, the z-score in experiment [3] (setting [10]) was 0.0345; in experiment [3] (setting [11]), 0.0362; in [3] (setting [12]) it was -1.04. Besides, the fluorescence slope in experiment [5] was -0.422 (inactive). In addition, in experiment [6], the NADPH fluorescence slope is -2.2e-05 (inactive). Further, in experiment [7], the slope is 0.00562 (inactive). In addition, the outcome in experiment [8] was inactive.
For the molecule `c1ccc(C2=Nn3c(nnc3-c3ccccn3)SC2)cc1`, in experiment [1], the cell count came out at 589. For the same molecule, the inhibition in [1] was -10.9% (inactive); in [2], -79.3% (inactive); in experiment [4], -9.66% (inactive); in experiment [9], -6.13% (inactive). Besides, in [2], the nuclei count is 170%. Moreover, the z-score in experiment [3] (setting [10]) was -0.434; in experiment [3] (setting [11]), 1.46; in experiment [3] (setting [12]) it was 1.25. The fluorescence slope in experiment [5] was -0.412 (inactive). Also, in [6], the NADPH fluorescence slope is -0.000132 (inactive). In addition, the slope in experiment [7] was 0.00684 (inactive). Further, the outcome in experiment [8] was inactive.
As to `COc1ccc(CNC(=O)c2c(C)cc(=O)oc2C)cc1OC`, the cell count in [1] was found to be 446. Besides, the inhibition in experiment [1] was 1.8% (inactive); in [2], -121% (inactive); in experiment [4], -1.12% (inactive); in [9], -7.01% (inactive). For the same molecule, the nuclei count in experiment [2] was 167%. Moreover, the z-score came to 0.057 in experiment [3] (setting [10]), 0.328 in experiment [3] (setting [11]) and 1.22 in experiment [3] (setting [12]). In addition, in experiment [5], the fluorescence slope is -0.427 (inactive). Moreover, in experiment [6], the NADPH fluorescence slope was -4.8e-05 (inactive). The slope in experiment [7] is 0.00518 (inactive). The molecule was called inactive in [8].
